High-throughput results deposited in PubChem by several laboratories.
The list is not random: actives were taken first. Their share in the collection is about 4.7%.
Mdm2-MdmX inh = inhibitors of human Mdm2/MdmX interaction. 3% of 330,000 active. inhibition, % at 8 µM. AID 485346. O15151+Q00987. SaOS-2 split-luciferase Mdm2/MdmX complementation, luminescence;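 active means inhibition of at least 50% at 8 µM in the primary screen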
aSyn 5UTR inh = 5' untranslated region of α-synuclein, MLPCN primary screen | alpha-synuclein 5'UTR reporter, inhibitor activity | inhibition, % (tested at 7.5 µM) | 0.82% of 300,000 active | AID 1813; in the data active means inhibition above about 60%;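 further: H4 neuroglioblastoma cells stably carrying SNCA 5'UTR luciferase fusion; 0% = DMSO wells and 100% = positive control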
IMP-1 inhibitor = inhibitors of Pseudomonas aeruginosa IMP-1 metallo-beta-lactamase; 0.45% of 290,000 active; inhibition, % at 5.6 µM; AID 1556; purified IMP-1, nitrocefin hydrolysis, epi-absorbance fluorescence;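 active means inhibition above the mean plus 3 SD of all compounds in the same screening run, cut at about 4.5% in these data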;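 further: 0% = IMP-1 with DMSO and 100% = DMSO wells lacking enzyme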
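Assay system: purified recombinant IMP-1 beta-lactamase. Input: IMP-1 0.2 nM before substrate addition. Buffer or medium: Zinc- and detergent-supplemented HEPES buffer, pH 7.1. Schedule: 25 °C, 15 min preincubation, 25 min reaction. Signal: Epi-absorbance fluorescence, 480 nm excitation, 530 nm emission. Evaluation: percent inhibition from optical density relative to buffer-blank wells.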
VIM-2 inh = blocks Pseudomonas aeruginosa VIM-2 metallo-beta-lactamase. purified VIM-2, nitrocefin hydrolysis, epi-absorbance fluorescence. AID 1527. 0.89% of 290,000 active. inhibition, % at 5.6 µM;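 active means inhibition above the mean of all tested compounds plus 3 SD, cutoff set per screening run, cut at about 7.5% in these data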;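 further: red hydrolysis product quenches plate fluorescence so inhibitors raise well fluorescence; 0% = enzyme with DMSO and 100% = DMSO without enzyme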
697 NFkB inh = lowers PMA/ionomycin-induced NF-kB signal in 697 B cells. 697 B-cell NF-kB luciferase reporter, 16 h. 0.33% of 330,000 active. inhibition, % at 4 µM; in the data active means inhibition above about 35%
Jurkat NFkB inh = inhibitors of the PMA/ionomycin-induced NF-kB reporter in Jurkat cells; PMA/ionomycin-induced NF-kB luciferase reporter, luminescence; inhibition, % at 4 µM; 0.53% of 330,000 active; AID 435003; in the data active means inhibition above about 50%
Jurkat NFkB conf = inhibitors of the PMA/ionomycin-induced NF-kB reporter in Jurkat cells, retest. shares compounds with Jurkat NFkB inh. 27% of 2,700 active. inhibition, % at 4 µM. Jurkat NF-kB luciferase, 16 h;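 active means inhibition reaching about 45% at 4 µM in either replicate, limit read from the data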;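 further: plate controls were PMA/ionomycin stimulated DMSO wells for no effect and unstimulated DMSO wells for full effect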
Starred values were filed as active, the others as inactive; ? = inconclusive; . = no result given.

SMILES	Mdm2-MdmX inh	aSyn 5UTR inh	IMP-1 inhibitor	VIM-2 inh	697 NFkB inh	Jurkat NFkB inh	Jurkat NFkB conf
CC(=O)Oc1cc(C(=O)OCC(=O)N2CCc3ccccc3C2)cc(OC(C)=O)c1OC(C)=O	29.0	.	.	.	-75.8	15.1	.
CC(C)Oc1ccc(C(=O)NCC(=O)OCC(=O)N(C)Cc2cccs2)cc1	-0.4	-12.9	-2.8	-2.7	14.2	8.5	.
COc1ccc(Cl)cc1N/C(N)=N/c1nc(CSc2ccc(C)cc2)cc(=O)[nH]1	3.9	28.2	-3.1	-1.7	-14.3	8.9	.
COc1ccc(C(=O)Nc2cccc(C(=O)N/N=C/c3ccc(OC)cc3OC)c2)cc1	16.0	83.2*	-3.4	-3.0	-14.3	56.6*	1.9
Cn1c(=O)c2c(nc(N3CCOCC3)n2CCCNC2=NCCCCC2)n(C)c1=O	-8.0	-9.8	-3.1	3.9	14.3	-8.1	.
Nc1ccc2oc(-c3cccc(Br)c3)nc2c1	-207.7	-44.1	1.3	0.7	-182.1	-177.2	-38.5
Cc1ccc(C(=O)CSC2=C(C#N)C(c3ccco3)C3=C(CCCC3=O)N2)cc1 (stereo unspecified)	46.4	38.1	-1.8	-4.1	-83.6	66.6*	44.2
NC(=O)CC(NC(=O)Cc1ccc(Br)cc1)c1ccc(NC2CCCC2)c([N+](=O)[O-])c1 (stereo unspecified)	39.6	-22.0	.	.	25.8	51.1*	28.8
CCc1ccc(OCC(=O)Nc2ccc3c(c2)OCCO3)cc1	-0.6	-25.0	-1.7	0.2	9.4	-5.4	.
CC(C)Nc1ccc(C(CC(N)=O)NC(=O)Cc2ccc(Br)cc2)cc1[N+](=O)[O-] (stereo unspecified)	27.9	1.5	.	.	-39.6	84.1*	58.5*
Cc1cc(NC(=S)NC(=O)c2ccccc2)ccc1-c1cc2ccccc2oc1=O	41.6	32.4	-3.5	-2.6	-23.6	59.1*	4.1
COc1ccc(CNC(=O)CN(C(=O)c2csnn2)c2ccc(C(C)=O)cc2)cc1	-7.5	-23.3	-2.2	-1.2	6.1	-7.7	.
Cc1c(C(=O)C(=O)N2CC=C(c3ccccc3)CC2)c2ccccc2n1C	44.2	55.1	-0.3	-1.0	-52.4	52.7*	19.9
COc1ccc(C2c3ccc(O)cc3Oc3ncn(Cc4ccco4)c(=N)c32)cc1OC (stereo unspecified)	16.3	25.9	-1.8	-2.7	6.6	11.5	.
COc1ccccc1NC(=O)c1nc[nH]c1C(=O)Nc1ccccc1OC	34.6	4.9	-2.8	-1.5	-12.9	51.1*	9.7
CC(=O)Nc1ccc(NC(=O)c2ccccc2Nc2ccccc2)cc1	-5.3	-14.1	-1.3	-3.0	8.4	1.0	.
O=C(NCc1ccncc1)C(=O)NC1CC1	0.1	19.6	-2.2	-2.6	7.7	0.5	.
COc1ccccc1/C=N/NC(=O)CSc1cc(C)nc2ccccc12	38.7	24.9	-3.2	-1.0	-50.0	41.8	.
S=c1[nH]nc(-c2ccccc2Cl)n1CC1CCCO1 (stereo unspecified)	-14.7	23.9	-2.9	2.1	14.1	2.9	.
Cc1ccc2nc(-c3ccc(NC(=O)C(C)Sc4nncs4)cc3)sc2c1 (stereo unspecified)	-104.2	?	.	.	-162.6	-167.2	-36.4
O=C(NCC(=O)N(CC1CCCO1)C(C(=O)NC1CCCCC1)c1cccnc1)c1cccs1 (stereo unspecified)	-8.6	-14.4	-2.9	-1.0	1.6	6.9	.
COc1ccccc1-n1cc(C(=O)NCC(=O)N2CCN(Cc3ccccc3)CC2)c2ccccc2c1=O	4.7	21.2	-2.4	-3.2	19.1	-2.7	.
CCOC(=O)C1CCCN(C(=O)Cc2c(C(=O)O)[nH]c3ccccc23)C1 (stereo unspecified)	13.3	12.2	-1.6	-1.4	9.1	12.8	.
NC(=O)c1ccccc1NC(=O)/C=C/c1ccc(Cl)cc1	-235.3	-109.5	-1.2	1.4	-110.0	-176.9	-73.0
COc1ccc(C2(C)NC(=O)N(CC(=O)Nc3ccc(-c4nc5ccc(C)cc5s4)cc3)C2=O)cc1 (stereo unspecified)	-122.2	-191.4	-1.3	-1.7	-103.7	-80.8	.
Cc1cccc(-c2nc3c(c(SCC(=O)N4CCOCC4)n2)Cc2c(CO)cnc(C)c2O3)c1	28.0	-19.7	0.7	2.7	30.2	-0.1	.
COCCn1c(C)cc(/C=C(\C#N)C(=O)OC(C)C(=O)Nc2ccc(NC(C)=O)cc2)c1C (stereo unspecified)	19.0	-3.6	.	.	8.5	13.6	.
